Reference: article PMC2664401 (Pharmaceutical research, 2008)
Values joined by “and” are separate entries in the source; they are usually repeats but may differ in a detail not shown here. Equal values may be shown once. “Also recorded” adds a separate entry of the source.

What was measured:
[1] = Aqueous solubility, shake flask method in water; type: physicochemical; settings: for solubility at 24 h: water, 25 °C, thermodynamic from solid
Procedure, shortened: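 Excess solid test compound was added to 0.5 mL water pre-equilibrated at 25 °C and shaken in a water bath at 25 ± 0.5 °C and 75 rpm for 24 h. Aliquots were centrifuged, and the supernatant was filtered and assayed for drug content. Analysis was by HPLC on a C18 column with 15 mM phosphate (pH 2.5)/1% acetonitrile and fluorescence detection (ex 270, em 380). Runs were in duplicate.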

Solution = type: physicochemical
[2] = Stability in ocular tissue homogenates: cornea; type: in vitro ADME; settings: rabbit, corneal homogenate supernatant, pH 7.4
[3] = Stability in ocular tissue homogenates: iris-ciliary body; type: in vitro ADME; settings: rabbit, iris-ciliary body homogenate supernatant, pH 7.4
[4] = Stability in vitreous humor; type: in vitro ADME, rabbit; settings: for Apparent first order rate constant (k*): Vitreous Humor used as such, 37 °C, overall observed degradation; for half-life at 10 μg/mL: rabbit, vitreous humor (used as such)
[5] = Stability in ocular tissue homogenates: retina/choroid; type: in vitro ADME; settings: rabbit, retina/choroid homogenate supernatant, pH 7.4
[6] = Hydrolysis in DPBS transport media; type: physicochemical; settings: pH 7.4
[7] = target: T1, amino acid transporter B^0,+ (Oryctolagus cuniculus, UniProt G1T8K9); assay: Transcorneal transport mechanism studies; type: in vitro ADME, rabbit; settings: for Substrate of the corneal amino acid transporter B^0,+: concluded from rabbit corneal permeability with and without inhibitors
T1 sequence (G1T8K9 1-637): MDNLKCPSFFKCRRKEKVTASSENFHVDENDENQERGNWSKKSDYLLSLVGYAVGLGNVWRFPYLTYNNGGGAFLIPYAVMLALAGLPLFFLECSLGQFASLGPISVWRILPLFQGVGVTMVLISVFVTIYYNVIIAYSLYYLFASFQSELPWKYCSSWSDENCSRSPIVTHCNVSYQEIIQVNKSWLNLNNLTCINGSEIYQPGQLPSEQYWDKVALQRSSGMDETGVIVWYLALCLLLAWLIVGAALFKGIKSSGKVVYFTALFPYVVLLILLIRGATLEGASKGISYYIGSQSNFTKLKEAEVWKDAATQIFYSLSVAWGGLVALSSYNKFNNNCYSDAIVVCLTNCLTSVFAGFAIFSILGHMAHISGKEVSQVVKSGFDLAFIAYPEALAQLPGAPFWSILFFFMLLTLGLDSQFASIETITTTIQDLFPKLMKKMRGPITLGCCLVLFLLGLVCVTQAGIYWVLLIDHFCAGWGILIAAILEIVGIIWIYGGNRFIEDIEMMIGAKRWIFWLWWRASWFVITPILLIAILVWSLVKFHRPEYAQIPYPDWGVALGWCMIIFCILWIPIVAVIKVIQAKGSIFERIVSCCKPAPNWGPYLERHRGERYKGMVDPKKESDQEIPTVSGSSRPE

[8] = cited from earlier work
B^o,+ = settings: a substrate of B^o,+; cited from earlier work
[9] = test system: amino acid transporter B^0,+; settings: xenopus laevis oocytes; cited from earlier work

Structure (SMILES)	solubility at 24 h [1]	half-life at 10 μg/mL [2] [h]	half-life at 10 μg/mL [3] [h]	Apparent first order rate constant (k*) [4]	half-life at 10 μg/mL [4] [h]	half-life at 10 μg/mL [5] [h]	Substrate of the corneal amino acid transporter B^0,+ [7]	also measured
Nc1nc2c(ncn2COCCOC(=O)C(N)Cc2ccccc2)c(=O)[nH]1 (stereo not shown) [phenylalanine-ACV]								Transport of [^3H]-L-Arginine in the presence of prodrug (B^o,+): decreased transport
Nc1nc2c(ncn2COCCOC(=O)C[C@H](N)C(=O)O)c(=O)[nH]1 [acyclovir-L-aspartate β-ester]								Transport by the amino acid transporter B^0,+ [9]: is transported

The next lines start with results.

solubility at 24 h [1]	half-life at 10 μg/mL [2] [h]	half-life at 10 μg/mL [3] [h]	Apparent first order rate constant (k*) [4]	half-life at 10 μg/mL [4] [h]	half-life at 10 μg/mL [5] [h]	Substrate of the corneal amino acid transporter B^0,+ [7]	Structure (SMILES)	also measured
3840 µg/mL and 10200 µM	4.83 ± 0.203	2.23 ± 0.085	4.2 ± 0.1 ×10^3, min^−1	2.76 ± 0.065	0.86 ± 0.0267	is a substrate	Cl.Nc1nc2c(ncn2COCCOC(=O)[C@@H](N)CC(=O)O)c(=O)[nH]1 [L-Asp-ACV, (S)-3-amino-4-(2-((2-amino-6-oxo-1H-purin-9(6H)-yl)methoxy)ethoxy)-4-oxobutanoic acid-HCl]	half-life at 50 μg/mL (Solution; borate buffer, pH 9): 5.6 ± 0.2 h; half-life at 50 μg/mL (Solution; hydrochloride buffer, pH 1.2): 627 ± 31 h; half-life at 50 μg/mL (Solution; phosphate buffer, pH 7): 32 ± 0.4 h; half-life at 50 μg/mL (Solution; phthalate buffer, pH 3): 371 ± 16 h; half-life at 50 μg/mL (Solution; phthalate buffer, pH 5): 262 ± 4 h; half-life ([6]; buffer): 5.1 ± 0.1 h; Effect of glutamic acid on transcorneal transport ([7]; L-Glutamic acid 1 mM, pH 5): not inhibited; also recorded: failed to inhibit; Transcorneal permeability in the presence of BCH ([7]; male, New Zealand albino, rabbit, 3 h): 2.66±0.21 × 10^−6 cm.s^−1
1200 µg/mL and 5300 µM							Nc1nc2c(ncn2COCCO)c(=O)[nH]1 [ACV, acyclovir, reference compound]	saturation solubility in water [8]: 1200 µg/mL
3850 µg/mL and 10200 µM	3.73 ± 0.21	2.32 ± 0.168	5 ± 0.5 ×10^3, min^−1	2.34 ± 0.252	20 ± 1.47	not a substrate	Cl.Nc1nc2c(ncn2COCCOC(=O)[C@H](N)CC(=O)O)c(=O)[nH]1 [D-Asp-ACV, (R)-3-amino-4-(2-((2-amino-6-oxo-1H-purin-9(6H)-yl)methoxy)ethoxy)-4-oxobutanoic acid-HCl]	Solubility, fold higher than that of ACV ([1]; relative to ACV): about 2 fold; half-life ([6]; DPBS): 5.6 ± 0.2 h
